Results published in ChEMBL document CHEMBL4765370, “Design, synthesis, and biological evaluation of aryl piperazines with potential as antidiabetic agents via the stimulation of glucose uptake and inhibition of NADH:ubiquinone oxidoreductase” (Eur J Med Chem, 2020).

What was measured:
[1] = test system: C2C12; assay: Induction of glucose uptake in mouse C2C12 cells assessed as [3H]2-deoxyglucose uptake preincubated for 16 hrs followed by followed by [3H]2-deoxyglucose addition and measured after 10 mins by liquid scintillation counting method; format: functional
Procedure, shortened: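 C2C12 mouse myoblasts were grown in high-glucose DMEM with 10% FBS. At 80% confluence they were differentiated into myotubes with 2% horse serum. Myotubes were exposed to compound (10 µM) for 16 h in medium with 0.1% horse serum, then washed with KRB pH 7.4 and given 1 µCi/mL [3H]-2-deoxyglucose for 10 min at 37 °C. After ice-cold washes and 0.1% SDS lysis, scintillation counts were normalised to BCA protein. Results are fold change vs DMSO, mean ± SEM, one-way ANOVA.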

[2] = Inhibition of NADH:ubiquinone oxidoreductase in rat liver mitochondria incubated for 3 mins
[3] = Apparent permeability in MDCK-MDR1 cells at 10 uM after 30 mins by LC-MS/MS analysis; format: ADME, cell-based, Canis lupus familiaris; conditions: dog
Procedure, shortened: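 Test article was taken from a 10 mM DMSO stock and diluted in DMEM to a final 10 µM donor solution, with 10 µM propranolol as internal standard. It was applied to hMDR1-MDCK monolayers on filters. Transfer to the receiver compartment was measured over 30 min in both directions, apical-to-basolateral and basolateral-to-apical. Quantification was by LC-MS/MS, n = 3.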

For `O=C(O)CCCc1cccs1`, the “fold change (FC)” value [1] was 1.16.

In the case of `O=C(CCC(=O)N1CCN(c2ccc(C(F)(F)F)cn2)CC1)c1cccs1`, the “fold change (FC)” value [1] is reported as 1.22.

With `O=C(CCCc1cccs1)N1CCN(c2ccccc2)CC1` the “fold change (FC)” value [1] was 0.96 and the IC50 [2] was 133 µM.

With `CN1CCN(C(=O)CCCc2cccs2)CC1` the “fold change (FC)” value [1] was 0.84 and the IC50 [2] was 161 µM.

With `O=C(CCCc1cccs1)N1CCN(c2ccc(C(F)(F)F)c(Cl)n2)CC1` the “fold change (FC)” value [1] was 1.22.

In the case of `O=C(c1cccs1)N1CCN(c2ccc(C(F)(F)F)cc2)CC1`, the “fold change (FC)” value [1] is reported as 0.93.

`O=C(CCCc1cn[nH]c1)N1CCN(c2ccc(C(F)(F)F)cc2)CC1` gave a fold change (FC) [1] of 1.35.

In the case of `O=C(CCCc1cccs1)N1CCN(c2ncc(C(F)(F)F)cc2Cl)CC1`, the “fold change (FC)” value [1] is reported as 1.13.

In the case of `O=C(CCCCCc1cccs1)N1CCN(c2ccc(C(F)(F)F)cc2)CC1`, the “fold change (FC)” value [1] is reported as 1.33.

With `COC(=O)CCCc1cccs1` the “fold change (FC)” value [1] was 1.09.

With `Cc1ccc(N2CCN(C(=O)CCCc3cccs3)CC2)cc1` the “fold change (FC)” value [1] was 1.

In the case of `O=C(CCC(=O)N1CCN(c2ncc(C(F)(F)F)cc2Cl)CC1)c1cccs1`, the “fold change (FC)” value [1] is reported as 1.26.

In the case of `FC(F)(F)c1ccc(N2CCN(CCCCc3cccs3)CC2)cc1`, the “fold change (FC)” value [1] is reported as 1.36.

For `O=C(CCCc1cccs1)N1CCN(c2ccc(C(F)(F)F)cc2Br)CC1`, the “fold change (FC)” value [1] was 1.02.

For `O=C(CCCc1cccs1)N1CCC(c2ccccc2)CC1`, the “fold change (FC)” value [1] was 1.25.

With `O=C(CCCc1cccs1)N1CCN(c2ccc(C(F)(F)F)cn2)CC1` the “fold change (FC)” value [1] was 1.

In the case of `O=C(CCSc1cccs1)N1CCN(c2ncc(C(F)(F)F)cc2Cl)CC1`, the “fold change (FC)” value [1] is reported as 1.31.

With `CCCCCCCC(=O)N1CCN(c2ccc(C(F)(F)F)cc2)CC1` the “fold change (FC)” value [1] was 1.38.

For `O=C(CCCc1cccs1)N1CCN(c2ccc([N+](=O)[O-])cc2)CC1`, the “fold change (FC)” value [1] was 1.06 and the IC50 [2] was 17 µM.

With `O=C(CCCc1cccs1)N1CCN(c2ccc(F)cc2)CC1` the “fold change (FC)” value [1] was 1.16.

For `O=C(CCCc1cccs1)NNc1ccc(C(F)(F)F)cc1`, the “fold change (FC)” value [1] was 1.24.

For `Nc1ccc(N2CCN(C(=O)CCCc3cccs3)CC2)cc1`, the “fold change (FC)” value [1] was 1.32.

`CCCCC(=O)N1CCN(c2ccc(C(F)(F)F)cc2)CC1` showed a fold change (FC) [1] of 1.28.

With `O=C(CCCc1cccs1)Nc1ccc(C(F)(F)F)cc1` the “fold change (FC)” value [1] was 1.11 and the IC50 [2] was 92 µM.

In the case of `O=C(CCCCc1ccccc1)N1CCN(c2ccc(C(F)(F)F)cc2)CC1`, the “fold change (FC)” value [1] is reported as 1.95 and the IC50 [2] is reported as 6 µM.

For `O=C(CCCc1cccs1)N1CCN(c2ccccc2C(F)(F)F)CC1`, the “fold change (FC)” value [1] was 0.85.

For `COC(=O)CCCCCCCC(=O)N1CCN(c2ccc(C(F)(F)F)cc2)CC1`, the “fold change (FC)” value [1] was 1.08.

For `CC(=O)N1CCN(c2ccc(C(F)(F)F)cc2)CC1`, the “fold change (FC)” value [1] was 1.43.

With `O=C(Cc1cccs1)N1CCN(c2ccc(C(F)(F)F)cc2)CC1` the “fold change (FC)” value [1] was 1.33.

In the case of `O=C(CCCCc1cccs1)N1CCN(c2ccc(C(F)(F)F)cc2)CC1`, the “fold change (FC)” value [1] is reported as 1.78 and the IC50 [2] is reported as 60 µM.

In the case of `O=C(O)CCCCCCCC(=O)N1CCN(c2ccc(C(F)(F)F)cc2)CC1`, the “fold change (FC)” value [1] is reported as 1.38.

In the case of `O=C(CCC(=O)N1CCN(c2ccc(C(F)(F)F)cc2)CC1)c1cccs1`, the “fold change (FC)” value [1] is reported as 1.19.

In the case of `O=C(CCc1cccs1)N1CCN(c2ccc(C(F)(F)F)cc2)CC1`, the “fold change (FC)” value [1] is reported as 1.09.

With `O=C(CCSc1cccs1)N1CCN(c2ccc(C(F)(F)F)cc2)CC1` the “fold change (FC)” value [1] was 2.14 and the IC50 [2] was 14 µM.

With `O=C(CCC(=O)N1CCC(c2ccc(C(F)(F)F)cc2)CC1)c1cccs1` the “fold change (FC)” value [1] was 1.31.

For `O=C(CCCc1cccs1)N1CCN(c2ccc(C(F)(F)F)cc2Cl)CC1`, the “fold change (FC)” value [1] was 1.58 and the IC50 [2] was 46 µM.

In the case of `O=C(CCCc1cccs1)N1CCN(C2CCCCC2)CC1`, the “fold change (FC)” value [1] is reported as 1.29.

For `O=C(CCCc1cccs1)N1CCC(c2ccc(C(F)(F)F)cc2)CC1`, the “fold change (FC)” value [1] was 2.14 and the IC50 [2] was 15 µM.

With `O=C(CCCc1cccs1)N1CCN(c2cc(C(F)(F)F)cc(C(F)(F)F)c2)CC1` the “fold change (FC)” value [1] was 1.42.

With `FC(F)(F)c1cnc(N2CCNCC2)c(Cl)c1` the “fold change (FC)” value [1] was 1.16.

With `COCCNC(=O)CCCCCCCC(=O)N1CCN(c2ccc(C(F)(F)F)cc2)CC1` the “fold change (FC)” value [1] was 2.35.

For `CN1CCN(c2ncc(C(F)(F)F)cc2Cl)CC1`, the “fold change (FC)” value [1] was 0.92 and the IC50 [2] was 67 µM.

With `O=C(CCc1ccco1)N1CCN(c2ccc(C(F)(F)F)cc2)CC1` the “fold change (FC)” value [1] was 1.11.

In the case of `CC(C)NCC(O)COc1cccc2ccccc12` (centres undefined) [PROPRANOLOL], the Papp at 0.5 h, 10 µM [3] is reported as 21.8 ×10⁻⁶ cm/s.
